Laboratory results from ChEMBL document CHEMBL1152445, “Modulation of multidrug resistance protein 1 (MRP1/ABCC1)-mediated multidrug resistance by bivalent apigenin homodimers and their derivatives” (J Med Chem, 2009).
Active and inactive are the calls of the source. The rule behind the calls is not given here.

Assays:
[1] = Cytotoxicity against human 2008/P cells after 5 days by MTS assay; assay type: cell-based; conditions: 120 h
[2] = Cytotoxicity against human 2008/MRP1 cells after 5 days by MTS assay; assay type: cell-based; conditions: 2008/MRP1, 120 h
[3] = Cytotoxicity against human 2008/MRP1 cells at 0.5 uM by MTS assay; assay type: cell-based; conditions: 2008/mrp1, 0.5 µM
[4] = Cytotoxicity against human 2008/P cells at 0.5 uM after 5 days by MTS assay; assay type: cell-based; conditions: 120 h
[5] = biological target: T1, Multidrug resistance-associated protein 1 (Homo sapiens, UniProt P33527); assay: Reversal of MRP1-mediated doxorubicin resistance in human 2008/MRP1 cells assessed as ratio of doxorubicin IC50 to doxorubicin IC50 in presence of compound at 0.5 uM; assay type: cell-based; conditions: 2008/mrp1, 0.5 µM
T1 sequence (P33527 whole entry): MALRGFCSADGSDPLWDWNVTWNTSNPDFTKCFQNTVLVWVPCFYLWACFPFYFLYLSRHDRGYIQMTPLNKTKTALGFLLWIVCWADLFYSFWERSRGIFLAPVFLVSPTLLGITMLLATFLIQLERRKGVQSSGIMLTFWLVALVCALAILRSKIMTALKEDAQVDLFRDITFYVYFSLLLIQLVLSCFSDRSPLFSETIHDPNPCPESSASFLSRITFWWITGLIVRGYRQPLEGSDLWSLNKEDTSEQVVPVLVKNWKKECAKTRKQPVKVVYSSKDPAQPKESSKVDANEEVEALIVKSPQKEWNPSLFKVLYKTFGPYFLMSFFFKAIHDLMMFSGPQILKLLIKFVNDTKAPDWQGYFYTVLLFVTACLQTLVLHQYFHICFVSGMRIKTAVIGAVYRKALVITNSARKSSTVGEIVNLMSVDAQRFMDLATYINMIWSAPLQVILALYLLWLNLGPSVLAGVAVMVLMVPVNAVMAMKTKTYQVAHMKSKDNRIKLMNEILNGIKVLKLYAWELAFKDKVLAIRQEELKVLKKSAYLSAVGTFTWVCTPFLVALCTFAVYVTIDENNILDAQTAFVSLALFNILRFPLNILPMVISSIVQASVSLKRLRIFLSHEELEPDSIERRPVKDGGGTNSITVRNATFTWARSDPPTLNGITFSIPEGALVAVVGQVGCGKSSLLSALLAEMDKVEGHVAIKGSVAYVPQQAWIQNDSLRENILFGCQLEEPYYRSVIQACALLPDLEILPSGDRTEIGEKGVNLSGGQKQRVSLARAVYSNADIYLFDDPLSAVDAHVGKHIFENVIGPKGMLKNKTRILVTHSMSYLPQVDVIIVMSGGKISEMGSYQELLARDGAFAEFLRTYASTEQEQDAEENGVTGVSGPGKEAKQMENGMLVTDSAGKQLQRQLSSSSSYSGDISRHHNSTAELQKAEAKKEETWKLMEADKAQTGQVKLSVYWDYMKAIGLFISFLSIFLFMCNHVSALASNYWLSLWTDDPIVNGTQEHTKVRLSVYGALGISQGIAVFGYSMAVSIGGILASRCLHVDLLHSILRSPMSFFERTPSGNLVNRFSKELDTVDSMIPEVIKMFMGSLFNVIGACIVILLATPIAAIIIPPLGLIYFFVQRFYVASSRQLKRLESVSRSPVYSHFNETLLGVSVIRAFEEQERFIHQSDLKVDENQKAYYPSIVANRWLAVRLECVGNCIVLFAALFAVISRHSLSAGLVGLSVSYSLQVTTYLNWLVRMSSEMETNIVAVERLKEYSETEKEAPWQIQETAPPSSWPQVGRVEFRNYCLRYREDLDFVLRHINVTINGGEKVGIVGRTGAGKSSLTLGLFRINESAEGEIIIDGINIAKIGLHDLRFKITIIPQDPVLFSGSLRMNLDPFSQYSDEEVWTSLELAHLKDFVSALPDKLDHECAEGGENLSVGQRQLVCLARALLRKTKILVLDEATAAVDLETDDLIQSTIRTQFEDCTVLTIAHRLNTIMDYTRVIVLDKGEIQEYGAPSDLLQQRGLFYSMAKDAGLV

Homo sapiens = species on record: Homo sapiens; assay: Increase in doxorubicin accumulation in doxorubicin-co-incubated human 2008/P cells at 3 uM after 120 mins by spectrofluorimetry; assay type: functional
Outline: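 5 × 10^5 cells of the parental ovarian line incubated 120 min at 37 °C with 20 μM doxorubicin plus 3 μM modulator, 0.3% DMSO as vehicle control. Cells washed twice with cold PBS pH 7.4 and lysed in 0.75 M HCl/0.2% Triton X-100 in isopropanol, then 20 min at 37 °C. Supernatant fluorescence read at ex 460/em 610 nm. Duplicate, three repeats, mean ± SEM.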

Mus musculus = assay: Potentiation of vincristine-efficacy in nude mouse model assessed as regression of tumor volume at 8 mg/kg in presence of 0.5 mg/kg vincristine; assay type: functional
[6] = Anticancer activity against human 2008/P cells after 5 days by MTS assay; assay type: functional, cell-based; conditions: 120 h
[7] = Anticancer activity against human 2008/MRP1 cells after 5 days by MTS assay; assay type: functional, cell-based; conditions: 2008/MRP1, 120 h
[8] = Selectivity ratio of IC50 for human 2008/MRP1 cells to IC50 for human 2008/P cells; assay type: functional
Outline: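 Ratio of doxorubicin or etoposide IC50 in the MRP1 transfectant to IC50 in the parental line. Both IC50 values come from the 5-day MTS proliferation assay without modulator.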

[9] = biological target: T1, Multidrug resistance-associated protein 1; assay: Reversal of MRP1-mediated doxorubicin resistance in doxorubicin co-incubated human 2008/MRP1 cells assessed as increase in doxorubicin accumulation at 3 uM after 120 mins by spectrofluorimetry relative to control; assay type: cell-based; conditions: 2008/mrp1, 2 h
[10] = biological target: T1, Multidrug resistance-associated protein 1; assay: Reversal of MRP1-mediated doxorubicin resistance in doxorubicin co-incubated human 2008/MRP1 cells assessed as effect on doxorubicin accumulation at […] after 120 mins by spectrofluorimetry; assay type: cell-based; conditions: 2008/mrp1, 2 h
[11] = biological target: ATP-binding cassette sub-family C member 2 (Homo sapiens, UniProt Q92887); assay: Inhibition of MRP2
ATP-binding cassette sub-family C member 2, sequence (Q92887 whole entry): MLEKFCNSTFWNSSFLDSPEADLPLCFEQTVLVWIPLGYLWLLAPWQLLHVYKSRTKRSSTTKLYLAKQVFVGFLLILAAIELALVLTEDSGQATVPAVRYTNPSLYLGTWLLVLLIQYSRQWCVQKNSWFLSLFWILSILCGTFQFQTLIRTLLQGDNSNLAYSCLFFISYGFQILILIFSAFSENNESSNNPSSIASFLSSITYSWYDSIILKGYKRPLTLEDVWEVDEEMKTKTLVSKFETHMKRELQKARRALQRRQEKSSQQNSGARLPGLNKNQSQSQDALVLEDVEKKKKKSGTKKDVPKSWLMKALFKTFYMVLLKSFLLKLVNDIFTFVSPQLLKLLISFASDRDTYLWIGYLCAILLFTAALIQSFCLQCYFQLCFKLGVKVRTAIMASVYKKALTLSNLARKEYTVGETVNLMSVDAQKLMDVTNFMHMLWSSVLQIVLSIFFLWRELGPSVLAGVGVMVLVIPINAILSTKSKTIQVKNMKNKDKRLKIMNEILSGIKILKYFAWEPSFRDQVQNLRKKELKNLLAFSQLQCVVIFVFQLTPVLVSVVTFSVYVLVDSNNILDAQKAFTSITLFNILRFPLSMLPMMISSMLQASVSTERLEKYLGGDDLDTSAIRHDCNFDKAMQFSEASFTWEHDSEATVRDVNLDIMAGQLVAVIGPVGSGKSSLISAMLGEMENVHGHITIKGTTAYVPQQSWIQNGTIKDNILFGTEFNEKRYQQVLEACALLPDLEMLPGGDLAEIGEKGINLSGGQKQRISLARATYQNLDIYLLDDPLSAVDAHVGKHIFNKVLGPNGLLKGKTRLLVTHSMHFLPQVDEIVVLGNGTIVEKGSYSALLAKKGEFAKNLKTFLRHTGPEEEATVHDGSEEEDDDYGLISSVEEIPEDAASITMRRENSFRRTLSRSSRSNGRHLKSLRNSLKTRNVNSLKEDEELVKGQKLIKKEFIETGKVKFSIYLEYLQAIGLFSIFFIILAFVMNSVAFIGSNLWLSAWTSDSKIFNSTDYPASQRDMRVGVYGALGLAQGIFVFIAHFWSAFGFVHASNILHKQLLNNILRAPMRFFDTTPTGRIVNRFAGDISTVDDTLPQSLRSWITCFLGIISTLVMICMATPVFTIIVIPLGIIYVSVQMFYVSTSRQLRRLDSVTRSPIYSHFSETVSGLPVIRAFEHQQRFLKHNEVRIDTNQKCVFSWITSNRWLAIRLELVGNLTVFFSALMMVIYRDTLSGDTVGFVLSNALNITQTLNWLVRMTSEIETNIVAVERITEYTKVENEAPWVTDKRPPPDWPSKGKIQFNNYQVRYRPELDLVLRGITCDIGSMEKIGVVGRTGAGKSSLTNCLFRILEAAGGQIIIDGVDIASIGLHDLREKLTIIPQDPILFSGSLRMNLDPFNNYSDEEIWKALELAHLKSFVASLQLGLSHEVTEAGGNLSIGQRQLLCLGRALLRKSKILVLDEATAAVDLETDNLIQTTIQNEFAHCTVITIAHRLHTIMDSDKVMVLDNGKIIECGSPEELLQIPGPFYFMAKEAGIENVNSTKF

| Structure (SMILES) | IC50 [1] [µM] | IC50 [2] [µM] | Activity [3] | Activity [4] | further results |
| --- | --- | --- | --- | --- | --- |
| Cc1ccc2c(=O)cc(-c3ccc(OCCOCCOCCOCCOCCOc4ccc(-c5cc(=O)c6ccc(C)cc6o5)cc4)cc3)oc2c1 | 60.6 | 53.3 | Non-toxic | Non-toxic |  |
| Cc1ccc2c(=O)cc(-c3ccc(OCCOCCOCCOCCOCCOCCOc4ccc(-c5cc(=O)c6ccc(C)cc6o5)cc4)cc3)oc2c1 | 6.1 | 10.2 | Non-toxic | Non-toxic |  |
| O=c1cc(-c2ccc(OCCOCCOCCOCCOCCOCCOCCOc3ccc(-c4cc(=O)c5c(O)cc(O)cc5o4)cc3)cc2)oc2cc(O)cc(O)c12 |  |  |  |  | Activity [5]: 1.5 |
| O=c1cc(-c2ccc(OCCOCCOCCOCCOCCOCCOCCOc3ccc(-c4cc(=O)c5ccccc5o4)cc3)cc2)oc2ccccc12 |  |  | Non-toxic | Non-toxic |  |
| COc1ccc(CCN(C)CCCC(C#N)(c2ccc(OC)c(OC)c2)C(C)C)cc1OC (centres undefined) |  |  |  |  | Activity (Homo sapiens): inactive |
| Cc1c(-c2ccc(OCCOCCOCCOCCOCCOc3ccc(-c4oc5ccccc5c(=O)c4C)cc3)cc2)oc2ccccc2c1=O |  |  | Non-toxic | Non-toxic |  |
| O=c1cc(-c2ccc(OCCOCCOCCOc3ccc(-c4cc(=O)c5c(O)cc(O)cc5o4)cc3)cc2)oc2cc(O)cc(O)c12 | > 100 | > 100 |  |  |  |
| O=c1cc(-c2ccc(OCCOCCOCCOCCOCCOCCOCCOCCOCCOc3ccc(-c4cc(=O)c5ccccc5o4)cc3)cc2)oc2ccccc12 |  |  | Non-toxic | Non-toxic |  |
| CN(C)C(=O)CCSC(SCCC(=O)O)c1cccc(/C=C/c2ccc3ccc(Cl)cc3n2)c1 (centres undefined) |  |  |  |  | Activity (Homo sapiens): inactive |
| Cc1onc2c1c(=O)n([C@H]1CCC[C@@H](CNC(=O)c3ccccc3)C1)c1cccc(Cl)c21 |  |  |  |  | Activity (Mus musculus): 63% |
| O=c1cc(-c2ccc(OCCOCCOCCOCCOCCOCCOCCOCCOc3ccc(-c4cc(=O)c5ccccc5o4)cc3)cc2)oc2ccccc12 |  |  | Non-toxic | Non-toxic |  |
| CCc1ccc2oc(-c3ccc(OCCOCCOCCOCCOCCOCCOc4ccc(-c5cc(=O)c6cc(CC)ccc6o5)cc4)cc3)cc(=O)c2c1 | > 96 | 76.2 | Non-toxic | Non-toxic |  |
| Cc1ccc2oc(-c3ccc(OCCOCCOCCOCCOc4ccc(-c5cc(=O)c6cc(C)ccc6o5)cc4)cc3)cc(=O)c2c1 | > 100 | > 77 | Non-toxic | Non-toxic |  |
| Cc1c(-c2ccc(OCCOCCOCCOCCOCCOCCOc3ccc(-c4oc5ccccc5c(=O)c4C)cc3)cc2)oc2ccccc2c1=O |  |  | Non-toxic | Non-toxic |  |
| Cc1ccc2oc(-c3ccc(OCCOCCOCCOCCOCCOc4ccc(-c5cc(=O)c6cc(C)ccc6o5)cc4)cc3)cc(=O)c2c1 | > 100 | > 100 | Non-toxic | Non-toxic | Activity (Homo sapiens): Active |
| O=c1cc(-c2ccc(OCCOCCOCCOCCOCCOCCOc3ccc(-c4cc(=O)c5ccccc5o4)cc3)cc2)oc2ccccc12 | 3.7 | 2.8 | Non-toxic | Non-toxic | Activity [5]: 7.8 |
| O=c1cc(-c2ccc(OCCOCCOCCOCCOCCOc3ccc(-c4cc(=O)c5ccc(F)cc5o4)cc3)cc2)oc2cc(F)ccc12 | 17.5 | 8.9 | Non-toxic | Non-toxic |  |
| O=c1cc(-c2ccc(OCCOCCOCCOCCOc3ccc(-c4cc(=O)c5c(O)cc(O)cc5o4)cc3)cc2)oc2cc(O)cc(O)c12 | > 100 | > 100 |  |  |  |
| Cc1ccc2c(=O)cc(-c3ccc(OCCOCCOCCOCCOc4ccc(-c5cc(=O)c6ccc(C)cc6o5)cc4)cc3)oc2c1 | > 100 | > 100 | Non-toxic | Non-toxic |  |
| CCc1ccc2oc(-c3ccc(OCCOCCOCCOCCOc4ccc(-c5cc(=O)c6cc(CC)ccc6o5)cc4)cc3)cc(=O)c2c1 | 77.7 | 69.5 | Non-toxic | Non-toxic |  |
| COc1cccc2c1C(=O)c1c(O)c3c(c(O)c1C2=O)C[C@@](O)(C(=O)CO)C[C@@H]3O[C@H]1C[C@H](N)[C@H](O)[C@H](C)O1 [DOXORUBICIN] |  |  |  |  | IC50 [6]: 0.063 µM; IC50 [7]: 0.577 µM; Ratio IC50 [8]: 9.2 |
| CCc1ccc2oc(-c3ccc(OCCOCCOCCOCCOCCOc4ccc(-c5cc(=O)c6cc(CC)ccc6o5)cc4)cc3)cc(=O)c2c1 | 62.6 | 46.1 | Non-toxic | Non-toxic |  |
| CCCN(CCC)S(=O)(=O)c1ccc(C(=O)O)cc1 [PROBENECID] |  |  |  |  | Activity [9]: Not Active; Activity (Homo sapiens): inactive; Activity [10]: Not Active |
| Cc1ccc2oc(-c3ccc(OCCOCCOCCOCCOCCOCCOc4ccc(-c5cc(=O)c6cc(C)ccc6o5)cc4)cc3)cc(=O)c2c1 | > 100 | > 100 | Non-toxic | Non-toxic |  |
| O=c1cc(-c2ccc(OCCOCCOCCOCCOCCOCCOCCOCCOCCOCCOCCOCCOCCOc3ccc(-c4cc(=O)c5ccccc5o4)cc3)cc2)oc2ccccc12 |  |  | Non-toxic | Non-toxic |  |
| O=c1c(O)c(-c2cc(O)c(O)c(O)c2)oc2cc(O)cc(O)c12 [MYRICETIN] |  |  |  |  | IC50 [11]: 22 µM |
| O=c1cc(-c2ccc(OCCOCCOCCOCCOCCOCCOc3ccc(-c4cc(=O)c5ccc(F)cc5o4)cc3)cc2)oc2cc(F)ccc12 | 4.4 | 5.2 | Non-toxic | Non-toxic |  |
| O=c1cc(-c2ccc(OCCOCCOCCOCCOc3ccc(-c4cc(=O)c5ccccc5o4)cc3)cc2)oc2ccccc12 | > 100 | > 93 |  |  |  |
